Assay results from ChEMBL document CHEMBL1154242, “ent-Kaurane and cembrane diterpenoids from Isodon sculponeatus and their cytotoxicity” (J Nat Prod, 2009).

What was measured:
Type in all cases: functional, cell-based
[1] = tested on: K562; assay: Cytotoxicity against human K562 cells after 48 hrs; details: K562, 48 h
Outline: (§1)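 Cells from the Shanghai Cell Bank were kept in RPMI1640 with 15% hormone-free heat-inactivated FBS, 2 mM glutamine, 100 U/mL penicillin G and 100 µg/mL streptomycin. Seeding was 5 × 10^4 cells/mL for K562 and 4 × 10^4 cells/mL for A549 and HepG2. Cells were exposed to compound for 48 h, and viability was read by CCK-8 at 450 and 650 nm. IC50 values come from triplicate experiments.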

[2] = tested on: A549; assay: Cytotoxicity against human A549 cells after 48 hrs; details: A549, 48 h; outline: as §1
[3] = tested on: HepG2; assay: Cytotoxicity against human HepG2 cells after 48 hrs; details: HepG2, 48 h; outline: as §1

| Structure (SMILES) | IC50 [1] | IC50 [2] | IC50 [3] |
| --- | --- | --- | --- |
| C=C1[C@@H]2C[C@@H](O)[C@@H]3[C@](C2)(C(=O)O[C@H]2C[C@H](O)C(C)(C)[C@H]4[C@H](O)OC(=O)[C@@]243)[C@@H]1O [EMEMOGIN] | > 10000 nM | > 10000 nM | > 10000 nM |
| C=C1[C@@H]2CC(=O)[C@H]3[C@]45C=CC[C@@](C)(CO)[C@H]4[C@H](O)[C@](O)(OC5)[C@]3(C2)[C@@H]1O [SCULPONIN L] | > 10000 nM | > 10000 nM | > 10000 nM |
| C=C1[C@@H]2C[C@@H](O)[C@@H]3[C@](C2)(C(=O)O[C@H]2CC[C@@]4(C)CO[C@H]5OC[C@]23[C@H]54)[C@@H]1O [SCULPONEATIN B] | > 10000 nM | > 10000 nM | > 10000 nM |
| C=C1C(=O)[C@]23C[C@H]1C[C@@H](O)[C@H]2[C@]12CO[C@@H]4O[C@H](O)[C@](C)(CC[C@@H]1OC3=O)[C@@H]42 [SCULPONIN H] | > 10000 nM | > 10000 nM | > 10000 nM |
| CC1(C)[C@H]2[C@H](O)OC[C@@]23[C@H](C[C@@H]1O)OC(=O)[C@@]12C[C@@H](C[C@@H](O)[C@H]13)[C@@]1(CCC3=C(O1)[C@]14C[C@H]3C[C@@H](O)[C@H]1[C@]13CO[C@@H]5OC[C@](C)(CC[C@@H]1OC4=O)[C@@H]53)C2=O [SCULPONIN E] | 2000 nM | 1850 nM | 1620 nM |
| C=C1[C@@H]2C[C@H](O)[C@@H]3[C@](C2)(C(=O)O[C@H]2C[C@H](O)C(C)(C)[C@H]4[C@H](O)OC[C@@]243)[C@@H]1OC(C)=O [SCULPONIN F] | > 10000 nM | > 10000 nM | > 10000 nM |
| C[C@]12CC[C@@H]3OC(=O)[C@@]45C[C@@H](C[C@@H](O)[C@H]4[C@]34CO[C@H](OC1)[C@H]24)[C@@]1(CCC2=C(O1)[C@]13C[C@H]2C[C@@H](O)[C@H]1[C@]12CO[C@@H]4OC[C@](C)(CC[C@@H]1OC3=O)[C@@H]42)C5=O [SCULPONIN D] | 1500 nM | 1000 nM | 1120 nM |
| C=C1C(=O)[C@]23C[C@H]1C[C@@H](O)[C@H]2[C@@]1(COC3=O)[C@@H]2[C@H]3OC[C@]2(C)CC[C@H]1O3 [SCULPONEATIN C] | 780 nM | 2730 nM | 680 nM |
| C=C1C(O)[C@]23C[C@H]1C[C@H](O)[C@H]2[C@]12CCC[C@@](C)(CO)[C@H]1[C@H](O)[C@]3(O)OC2 (some centres undefined) [SCULPONIN K] | > 10000 nM | > 10000 nM | > 10000 nM |
| C=C1[C@@H]2C[C@@H](O)[C@@H]3[C@](C2)(C(=O)O[C@H]2CC[C@@]4(C)[C@H](O)O[C@H]5OC[C@]23[C@H]54)[C@@H]1O [SCULPONIN I] | > 10000 nM | > 10000 nM | > 10000 nM |
| C=C1C(=O)[C@]23C[C@H]1C[C@@H](O)[C@H]2[C@@]12CO[C@@H](O)[C@@H]1C(C)(C)CC[C@@H]2OC3=O [NODOSIN] | 540 nM | > 10000 nM | 1920 nM |
| C=C1C(=O)[C@]23C[C@H]1C[C@@H](O)[C@H]2[C@]12CO[C@@H]4OC[C@](C)(CC[C@@H]1OC3=O)[C@@H]42 [SCULPONEATIN A] | 1620 nM | 1900 nM | 1770 nM |
| C=C1C(=O)O[C@H]2/C=C(\C)C[C@@H]3C=C(C/C=C/[C@@](C)(OO)CC[C@H]12)C(=O)O3 | 1200 nM | 1550 nM | 900 nM |
| C=C1[C@@H]2C[C@H](O)[C@@H]3[C@](C2)(C(=O)OC2O[C@H](O)[C@@H]4[C@@](C)(CO)CC[C@H](O)[C@]243)[C@@H]1O (some centres undefined) [SCULPONEATIN D] | > 10000 nM | > 10000 nM | > 10000 nM |
| C=C1[C@@H]2C[C@@H](O)[C@@H]3[C@](C2)(C(=O)O[C@H]2CC[C@]4(C)[C@H]5[C@H](OC[C@@]253)O[C@@H]4O)[C@@H]1O [SCULPONIN J] | > 10000 nM | > 10000 nM | > 10000 nM |
| CC1(C)CC[C@@H]2OC(=O)[C@@]34C[C@@H](C[C@H](O)[C@H]3[C@]23CO[C@@H](O)[C@H]13)[C@@H](CO)C4=O [MAOYECRYSTAL D] | > 10000 nM | > 10000 nM | > 10000 nM |
| C=C1[C@@H](O)[C@]23[C@H](O)[C@H]1CC[C@H]2[C@@]12CO[C@@]3(O)[C@@H](O)[C@@H]1C(C)(C)CC[C@@H]2O [ENMENOL] | > 10000 nM | > 10000 nM | > 10000 nM |
| C=C1C(=O)[C@]23C[C@H]1C[C@H](O)[C@H]2[C@@]12CO[C@@H](O)[C@@H]1C(C)(C)CC[C@@H]2OC3=O [EPINODOSIN] | 560 nM | 2100 nM | 1620 nM |
| C=C1C(=O)O[C@H]2/C=C(\C)C[C@@H]3C=C(CC[C@@H](OO)C(=C)CC[C@H]12)C(=O)O3 | 4300 nM | 4180 nM | 3110 nM |
| C=C1C(=O)[C@]23C[C@H]1C[C@@H](O)[C@H]2[C@]12CO[C@H]4O[C@@H](O)[C@](C)(CC[C@@H]1OC3=O)[C@@H]42 [SCULPONIN G] | > 10000 nM | > 10000 nM | > 10000 nM |
| C=C1C(=O)O[C@H]2/C=C(\C)C[C@@H]3C=C(CC/C=C(\C)CC[C@H]12)C(=O)O3 | 1250 nM | 1960 nM | 1400 nM |
| C=C1C(=O)[C@]23C[C@H]1CC[C@H]2[C@@]12CO[C@@H](O)[C@@H]1C(C)(C)[C@@H](O)C[C@@H]2OC3=O [ENEMIN] | 1620 nM | > 10000 nM | 2020 nM |
| C=C1[C@@H]2C[C@@H](O)[C@H]3[C@@]45CO[C@@](O)([C@@H](O)[C@@H]4C(C)(C)CC[C@@H]5O)[C@]3(C2)[C@@H]1O [NERVOSANIN B] | > 10000 nM | > 10000 nM | > 10000 nM |
